Source: paper PMC9939367 (Acta Pharmaceutica Sinica. B, 2022)
Values joined by “and” are separate entries in the source; they are usually repeats but may differ in a detail not shown here. Identical values can stand only once.

Tests used:
male Wistar rats [1] = assay: Carrageenan-induced acute inflammatory pain, mechanical allodynia; type: in vivo, rat; conditions: for maximal effect, carrageenan mechanical allodynia: single i.p., ipsilateral paw
[2] = test system: male ferrets (Mustela putorius furo); assay: Proemetic response in ferrets; conditions: for nausea-like global score / emetic response (retching and vomiting, words): 4 h observation
male Wistar rats [3] = assay: Paw pressure test; type: in vivo, rat; conditions: for maximal efficacy, paw pressure: single i.p.
S1R = S1R (Rattus norvegicus, UniProt Q9R0C9); assay: Brain S1R occupancy, ex vivo autoradiography with [3H]-; type: in vivo; conditions: morphine 10 mg/kg, oxycodone 3 mg/kg i.p., 30 min
male Wistar rats [4] = assay: Spared nerve injury; type: in vivo, rat; conditions: for maximal effect, SNI mechanical allodynia: single i.p., ipsilateral paw
male Wistar rats [5] = assay: MIA-induced osteoarthritis pain, acute treatment, mechanical allodynia; type: in vivo, rat; conditions: for maximal effect, MIA mechanical allodynia: single i.p., ipsilateral paw
male Wistar rats [6] = assay: Tail-flick test; type: in vivo, rat; conditions: for maximal effect, tail flick: single i.p.
human S1R = conditions: read-out: In vitro binding affinity (Ki), S1R; cited from earlier work
[7] = more than 180 targets; cited from earlier work
male Wistar rats [8] = assay: Intestinal transit inhibition; type: in vivo, rat
male Wistar rats [9] = assay: Whole body plethysmography; type: in vivo, rat
human MOR [10] = biological target: T1, human MOR (Homo sapiens, UniProt P35372); type: cell-based
human MOR [11] = conditions: read-out: In vitro binding affinity (Ki), MOR; cited from earlier work
[12] = Plasma levels in the MIA study, repeated b.i.d. s.c. dosing; type: in vivo, rat
Procedure, shortened: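 MIA-injected male Wistar rats (n = 5/group) received 0.5, 1.5 or 3 mg/kg s.c. b.i.d. for 28 days, starting 14 days post-MIA. Caudal-vein blood was drawn on Day 1 (first dose) and Day 28 (last dose), 35–40 min post-dose, right after von Frey testing. Samples went into K2-EDTA tubes and were spun 4 °C, 3700 × g, 10 min. Acetonitrile precipitation preceded LC–MS/MS (LOQ 1 ng/mL). Values are mean ± SEM.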

S1R (σ1R) = S1R (σ1R) (Cavia porcellus, UniProt Q60492); assay: [3H]; type: binding; conditions: guinea pig brain membranes, 1 mmol/L DPH
male Wistar rats [13] = type: in vivo, rat; conditions: 3 mg/kg i.p.
Procedure, shortened: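 Male Wistar rats received i.p. vehicle (0.5% hydroxypropyl methylcellulose) or test compound, dose groups n = 7–10. The read-out 20 min after dosing was paw-pressure PPT, tail-flick TFL, or von Frey PWT in carrageenan-, MIA- and SNI-induced pain models. Dose–response curves were fitted to a four-parameter logistic (variable slope) by least-squares non-linear fitting. Efficacy at 3 mg/kg i.p. was calculated from each model's curve.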

[14] = Plasma and brain pharmacokinetics, 3 mg/kg i.p. single dose; type: in vivo; conditions: rat
Procedure, shortened: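 Male Wistar rats got a single 3 mg/kg i.p. dose: 48 rats, 8 sampling points, 6 per point. Blood went into heparinized tubes and was centrifuged 4 °C, 3700 × g, 10 min. Brains were homogenized in DPBS (1:5 w/w). After acetonitrile protein precipitation, LC–MS/MS quantified drug (LOQ 1 ng/mL plasma, 2 ng/g brain). AUC, Cmax, Tmax and t1/2 came from non-compartmental analysis. Brain-to-plasma ratio = AUC brain/AUC plasma.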

[15] = Plasma pharmacokinetics in ferrets, single i.p. dose; type: in vivo, ferret
Procedure, shortened: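 Male ferrets received a single i.p. dose of 0.5 or 1 mg/kg. Serial blood was drawn via carotid catheter at predose, 5, 15, 30 min and 1, 2, 4, 7, 24 h. Samples went into heparinized tubes and were spun 4 °C, 3700 × g, 10 min. Plasma was acetonitrile-precipitated and measured by LC–MS/MS (LOQ 1 ng/mL). AUC and Cmax came from non-compartmental analysis.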

human MOR [16] = biological target: T1, human MOR; type: cell-based; remark: listed apart in the source
MOR = MOR (Rattus norvegicus, UniProt P33535); assay: Brain MOR occupancy, ex vivo autoradiography with [3H]-DAMGO; type: in vivo; conditions: ip, read-out: MOR occupancy, average, 3 mg/kg i.p.
mice = conditions: repeated b.i.d. administration for 10 days in mice; cited from earlier work

T1 sequence (P35372 whole entry): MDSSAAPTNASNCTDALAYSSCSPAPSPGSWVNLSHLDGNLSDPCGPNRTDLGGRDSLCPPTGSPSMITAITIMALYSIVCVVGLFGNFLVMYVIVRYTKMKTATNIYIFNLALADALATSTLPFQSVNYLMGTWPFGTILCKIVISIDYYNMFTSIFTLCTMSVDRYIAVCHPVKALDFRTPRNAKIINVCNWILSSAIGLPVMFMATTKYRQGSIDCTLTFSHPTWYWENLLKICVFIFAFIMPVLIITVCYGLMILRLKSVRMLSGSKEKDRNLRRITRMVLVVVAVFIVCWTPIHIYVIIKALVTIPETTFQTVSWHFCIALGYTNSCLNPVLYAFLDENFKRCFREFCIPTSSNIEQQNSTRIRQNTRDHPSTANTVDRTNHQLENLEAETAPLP
S1R (σ1R), sequence (Q60492 whole entry): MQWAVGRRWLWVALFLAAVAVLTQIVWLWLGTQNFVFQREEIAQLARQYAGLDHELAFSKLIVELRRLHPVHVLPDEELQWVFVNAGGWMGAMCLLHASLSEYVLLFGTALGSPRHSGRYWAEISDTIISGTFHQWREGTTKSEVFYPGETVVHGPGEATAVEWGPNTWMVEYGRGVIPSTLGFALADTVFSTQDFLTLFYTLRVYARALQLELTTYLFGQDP
MOR, sequence (P33535 whole entry): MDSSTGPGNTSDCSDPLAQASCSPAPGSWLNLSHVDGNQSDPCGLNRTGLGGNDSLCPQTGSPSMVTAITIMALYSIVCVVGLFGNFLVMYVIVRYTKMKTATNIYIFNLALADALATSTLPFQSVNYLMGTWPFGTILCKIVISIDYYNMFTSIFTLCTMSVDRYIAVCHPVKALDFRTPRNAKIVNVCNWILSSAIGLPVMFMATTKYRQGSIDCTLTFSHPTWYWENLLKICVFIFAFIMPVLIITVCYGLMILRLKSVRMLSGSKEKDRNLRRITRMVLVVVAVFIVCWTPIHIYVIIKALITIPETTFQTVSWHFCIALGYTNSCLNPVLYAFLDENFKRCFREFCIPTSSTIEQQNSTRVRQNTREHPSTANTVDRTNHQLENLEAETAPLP
S1R, sequence (Q9R0C9 whole entry): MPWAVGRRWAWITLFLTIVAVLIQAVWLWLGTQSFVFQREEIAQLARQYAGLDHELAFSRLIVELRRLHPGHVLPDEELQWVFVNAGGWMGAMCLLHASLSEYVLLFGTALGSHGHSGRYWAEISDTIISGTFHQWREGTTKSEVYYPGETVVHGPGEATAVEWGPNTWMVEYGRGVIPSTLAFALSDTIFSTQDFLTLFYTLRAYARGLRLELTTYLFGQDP

In the case of CN1CC[C@]23c4c5ccc(O)c4O[C@H]2[C@@H](O)C=C[C@H]3[C@H]1C5 [morphine, Morphine, reference compound], the “maximal effect, carrageenan mechanical allodynia” value (male Wistar rats [1]) is reported as at least 80%, the nausea-like global score ([2]; 0.5 mg/kg s.c.) is reported as about 12 and the retches ([2]; 0.5 mg/kg s.c., 4 h period) is reported as 2.17 ± 0.60. The vomits ([2]; 0.5 mg/kg s.c., 4 h period) was 1.17 ± 0.65, the “maximal efficacy, paw pressure” value (male Wistar rats [3]) was at least 80% and the “effect on [3H]-(+)-pentazocine specific binding in rat cortex and striatum” value (S1R) was “neither morphine nor oxycodone had a significant effect”. The “maximal effect, SNI mechanical allodynia” value (male Wistar rats [4]) was 82.2 ± 11.1%, the “maximal effect, MIA mechanical allodynia” value (male Wistar rats [5]) was at least 95% and the “maximal effect, tail flick” value (male Wistar rats [6]) was at least 95%.
For CCN1CC2(CCN(CCc3cc(F)ccc3F)CC2)O[C@H](C)C1=O [WLB-73502, (R)-9-(2,5-difluorophenethyl)-4-ethyl-2-methyl-1-oxa-4,9-diazaspiro[5.5]undecan-3-one], the “potency relative to morphine, carrageenan” value (male Wistar rats [1]; more potent than morphine) is listed as 2 fold, the “maximal effect, carrageenan mechanical allodynia” value (male Wistar rats [1]) is listed as at least 80% and the Ki (human S1R) is listed as 118 nM. The “selectivity against target panel” value [7] was “selective”, the “emetic response (retching and vomiting, words)” value ([2]; 0.5 mg/kg i.p.) was “did not induce any emetic response” and the nausea-like global score ([2]; 0.5 mg/kg i.p.) was about 2. For the same molecule, the “emetic response (retching and vomiting, words)” value ([2]; 1 mg/kg i.p.) was “did not induce any emetic response”, the nausea-like global score ([2]; 1 mg/kg i.p.) was about 4 and the intestinal transit inhibition (male Wistar rats [8]; 2.5 mg/kg i.p.) was “did not significantly inhibit”. The intestinal transit inhibition (male Wistar rats [8]; 5 mg/kg i.p.) was “did not significantly inhibit”, the intestinal transit inhibition (male Wistar rats [8]; 10 mg/kg i.p.) was 19% and the intestinal transit inhibition (male Wistar rats [8]; 20 mg/kg i.p.) was 59%. For the same molecule, the “minute volume (MV) inhibition” value (male Wistar rats [9]; 1.25 mg/kg i.p.) was “did not significantly change MV”, the “minute volume (MV) inhibition” value (male Wistar rats [9]; 5 mg/kg i.p.) was “did not significantly change MV” and the “minute volume (MV) inhibition” value (male Wistar rats [9]; 10 mg/kg i.p.) was about 30%. For the same molecule, the “minute volume (MV) inhibition” value (male Wistar rats [9]; 20 mg/kg i.p.) was about 30%, the “potency relative to morphine, paw pressure” value (male Wistar rats [3]; more potent than morphine) was ~4 fold and 3 fold and the “maximal efficacy, paw pressure” value (male Wistar rats [3]) was at least 80%. For the same molecule, the “cAMP lgτ (operational efficacy, G-protein pathway)” value (human MOR [10]) was 1.58, the Ki (human MOR [11]) was 64 nM and the Plasma concentration ([12]; 0.5 mg/kg s.c. b.i.d., Day 28, 35–40 min after administration) was 82 ± 3.2 ng/mL. The Plasma concentration ([12]; 0.5 mg/kg s.c., Day 1, 35–40 min after administration) was 47.3 ± 3.8 ng/mL, the Plasma concentration ([12]; 1.5 mg/kg s.c. b.i.d., Day 28, 35–40 min after administration) was 283.7 ± 10.4 ng/mL and the Plasma concentration ([12]; 1.5 mg/kg s.c., Day 1, 35–40 min after administration) was 174.9 ± 7.4 ng/mL. The Plasma concentration ([12]; 3 mg/kg s.c. b.i.d., Day 28, 35–40 min after administration) was 550.6 ± 33.8 ng/mL, the Plasma concentration ([12]; 3 mg/kg s.c., Day 1, 35–40 min after administration) was 361 ± 24.7 ng/mL and the “Ki without DPH/Ki with DPH” value (S1R (σ1R)) was 0.9. For the same molecule, the “Antinociceptive efficacy, average of the pain models” value (male Wistar rats [13]) was 75%, the “Brain-to-plasma ratio (AUC brain/AUC plasma)” value ([14]; 3 mg/kg i.p.) was 2.57 and the Cmax ([14]; Wistar, brain, ip, 3 mg/kg) was 982 ± 191 ng/g. It also gave a Tmax ([14]; Wistar, brain, ip, 3 mg/kg, 3 mg/kg i.p.) of 4.8 min, a half-life ([14]; Wistar, brain, ip, 3 mg/kg, t1/2, brain, 3 mg/kg i.p.) of 20.4 min and an AUC(0-inf) ([14]; Wistar, plasma, ip, 3 mg/kg) of 136 ± 15 ng·h/mL. For the same molecule, the Cmax ([14]; Wistar, plasma, ip, 3 mg/kg) was 441 ± 73 ng/mL, the Tmax ([14]; Wistar, plasma, ip, 3 mg/kg, 3 mg/kg i.p.) was 4.8 min and the Tmax ([14]; Wistar, plasma, ip, 3 mg/kg, 3 mg/kg i.p., first sampling time) was 5 min. The “AUC0–∞” value ([14]; brain, 3 mg/kg i.p.) was 350 ± 40 (ng·h/g), the “potency relative to morphine, SNI” value (male Wistar rats [4]; more potent than morphine) was 8 fold and the “potency relative to oxycodone, SNI” value (male Wistar rats [4]; more potent than oxycodone) was 3 fold. For the same molecule, the “maximal effect, SNI mechanical allodynia” value (male Wistar rats [4]) was 91.2 ± 5.9%, the “potency relative to morphine, MIA” value (male Wistar rats [5]; more potent than morphine) was 2 fold and the “maximal effect, MIA mechanical allodynia” value (male Wistar rats [5]) was at least 95%. The AUC(0-inf) ([15]; ferret, plasma, ip, 1 mg/kg) was 2460 ± 625 ng·h/mL, the Cmax ([15]; ferret, plasma, ip, 1 mg/kg) was 620 ± 98 ng/mL and the “AUC in ferrets at 1 mg/kg relative to rats at 3 mg/kg” value ([15]; higher in ferrets) was 18 fold. For the same molecule, the “potency relative to morphine, tail flick” value (male Wistar rats [6]; more potent than morphine) was about 4 fold, the “maximal effect, tail flick” value (male Wistar rats [6]) was at least 95% and the “effect on β-arrestin-2 recruitment” value (human MOR [16]) was “no effect”. The receptor occupancy at 3 mg/kg (MOR) was 50% and the “naloxone-precipitated withdrawal signs” value (mice) was “not detected”.
With COc1ccc2c(c1)[C@]13CCCC[C@@H]1[C@H](C2)N(C)CC3 [dextromethorphan, Dextromethorphan, reference compound] the “Ki without DPH/Ki with DPH” value (S1R (σ1R)) was 9.0.
With COc1ccc2c3c1O[C@H]1C(=O)CC[C@@]4(O)[C@@H](C2)N(C)CC[C@]314 [oxycodone, reference compound] the “maximal effect, carrageenan mechanical allodynia” value (male Wistar rats [1]) was at least 80%, the intestinal transit inhibition (male Wistar rats [8]; 2.5 mg/kg i.p.) was “no effect” and the intestinal transit inhibition (male Wistar rats [8]; 5 mg/kg i.p.) was 72%. For the same molecule, the intestinal transit inhibition (male Wistar rats [8]; 10 mg/kg i.p.) was 93%, the “minute volume (MV) inhibition” value (male Wistar rats [9]; 1.25 mg/kg i.p.) was “did not significantly modify MV” and the “minute volume (MV) inhibition” value (male Wistar rats [9]; 5 mg/kg i.p.) was 30%. For the same molecule, the “minute volume (MV) inhibition” value (male Wistar rats [9]; 10 mg/kg i.p.) was 50%, the “maximal efficacy, paw pressure” value (male Wistar rats [3]) was at least 80% and the “maximal effect, SNI mechanical allodynia” value (male Wistar rats [4]) was 74.9 ± 7.5%. The “maximal effect, MIA mechanical allodynia” value (male Wistar rats [5]) was at least 95%, the “maximal effect, tail flick” value (male Wistar rats [6]) was at least 95% and the “β-Arrestin lgτ” value (human MOR [16]) was −0.28.
